Test results taken from ChEMBL document CHEMBL2331079, “Antibacterial and antiplasmodial constituents of Beilschmiedia cryptocaryoides” (J Nat Prod, 2013).
Converted amounts (≈) assume the structure as drawn.

Experiments:
[1] = system: Acinetobacter calcoaceticus; assay: Antibacterial activity against Acinetobacter calcoaceticus DSM 586 by paper disk diffusion method; assay type: functional
Summary of the method: (§1)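 Strains taken from the lab's own culture collection. Tested by paper disk diffusion, following the group's earlier published method. Each MIC was determined in triplicate.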

[2] = system: Escherichia coli; assay: Antibacterial activity against Escherichia coli 6r3 by paper disk diffusion method; assay type: functional; summary of the method: as §1
[3] = system: Serratia plymuthica; assay: Antibacterial activity against Serratia plymuthica C48 by paper disk diffusion method; assay type: functional; summary of the method: as §1
[4] = system: Stutzerimonas stutzeri; assay: Antibacterial activity against Pseudomonas stutzeri A1501 by paper disk diffusion method; assay type: functional; summary of the method: as §1
[5] = system: Plasmodium falciparum; assay: Antiplasmodial activity against chloroquine-sensitive Plasmodium falciparum NF54 after 48 hrs by [3H]-hypoxanthine incorporation assay; assay type: functional, organism-based
Summary of the method: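 Asexual blood-stage parasites in hypoxanthine-free RPMI 1640 with HEPES, NaHCO3, neomycin and Albumax, in human A+ erythrocytes (2.5% hematocrit, 0.3% parasitemia). Eleven 3-fold dilutions (100 to 0.002 μg/mL) from DMSO stocks. Incubated at 37 °C in 4% CO2/3% O2/93% N2. 3H-hypoxanthine (0.5 μCi) added at 48 h, then 24 h more. Read by scintillation counting. IC50 is the mean of two independent assays.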

[6] = system: L6; assay: Cytotoxicity against rat L6 cells after 70 hrs by Alamar Blue assay; conditions: L6, 70 h

SMILES | MIC [1] | MIC [2] | MIC [3] | MIC [4] | IC50 [5] | IC50 [6]
CC1(C)S[C@@H]2[C@H](NC(=O)[C@H](N)c3ccccc3)C(=O)N2[C@H]1C(=O)O [AMPICILLIN] | 5 µg/mL (≈ 14.3 µM) | 5 µg/mL (≈ 14.3 µM) | 20 µg/mL (≈ 57.2 µM) | 20 µg/mL (≈ 57.2 µM) |  | 
CCCCCC[C@@H]1[C@H]2C=C[C@H]3C(C(=O)O)=C[C@H](O)[C@@H]4C[C@@H]1[C@@H]2[C@H]43 [CRYPTOBEILIC ACID A] | > 50 µg/mL | 10 µg/mL (≈ 31.6 µM) | > 50 µg/mL | > 50 µg/mL | 17.7 µM | 59.5 µM
CCCCCC[C@@H]1[C@H]2C=C[C@H]3C(C(=O)O)=C[C@@H](O)[C@@H]4C[C@@H]1[C@@H]2[C@H]43 [CRYPTOBEILIC ACID B] | 20 µg/mL (≈ 63.2 µM) | 20 µg/mL (≈ 63.2 µM) | > 50 µg/mL | 10 µg/mL (≈ 31.6 µM) | 5.35 µM | 20.4 µM
O=C(O)C1=CC(=O)[C@@H]2C[C@H]3[C@H](Cc4ccc5c(c4)OCO5)[C@H]4C=C[C@@H]1[C@@H]2[C@H]43 [CRYPTOBEILIC ACID C] | > 50 µg/mL | > 50 µg/mL | > 50 µg/mL | > 50 µg/mL | 14 µM | 59.3 µM
CCCCCC[C@@H]1[C@H]2C=C[C@@H]3[C@@H]4[C@H]2[C@H]1C[C@H]4C=C[C@H]3C(=O)O [CRYPTOBEILIC ACID D] | > 50 µg/mL | 50 µg/mL (≈ 166 µM) | > 50 µg/mL | > 50 µg/mL | 10.8 µM | 61 µM
CN1CCN(c2cc3c(cc2F)c(=O)c(C(=O)O)cn3-c2ccc(F)cc2)CC1 [DIFLOXACIN] | 5 µg/mL (≈ 12.5 µM) | 5 µg/mL (≈ 12.5 µM) | 20 µg/mL (≈ 50.1 µM) | 20 µg/mL (≈ 50.1 µM) |  | 
COc1cc([C@@H]2c3cc4c(cc3[C@H](O)[C@H]3COC(=O)[C@H]23)OCO4)cc(OC)c1OC [PODOFILOX] |  |  |  |  |  | 0.008 µM
O=C(O)[C@@H]1C=C[C@@H]2C[C@H]3[C@H](Cc4ccc5c(c4)OCO5)[C@H]4C=C[C@@H]1[C@@H]2[C@H]43 [TSANGIBEILIN B] | > 50 µg/mL | 50 µg/mL (≈ 143 µM) | > 50 µg/mL | > 50 µg/mL | 8.2 µM | 21.5 µM
